pIC50, pKd: −log10 of the molar value. In brackets after ≈: the same amount, converted by molar mass. Each block holds one molecule with its values, some of them ahead of it. Activity calls are given as the source filed them. The rule behind the calls is not given here.
Columns and labels:
Keap1/Nrf2 = Keap1/Nrf2 (Homo sapiens, UniProt Q14145); assay: Inhibition of Keap1 Kelch domain (unknown origin) /Nrf2 (unknown origin) interaction using fluorescein-labeled 9-mer peptide containing NRF2 Neh2 domain ETGE motif by fluorescence anisotropy assay; assay type: protein assay
Keap1/Nrf2, sequence (Q16236 whole entry, the tested form may be a part): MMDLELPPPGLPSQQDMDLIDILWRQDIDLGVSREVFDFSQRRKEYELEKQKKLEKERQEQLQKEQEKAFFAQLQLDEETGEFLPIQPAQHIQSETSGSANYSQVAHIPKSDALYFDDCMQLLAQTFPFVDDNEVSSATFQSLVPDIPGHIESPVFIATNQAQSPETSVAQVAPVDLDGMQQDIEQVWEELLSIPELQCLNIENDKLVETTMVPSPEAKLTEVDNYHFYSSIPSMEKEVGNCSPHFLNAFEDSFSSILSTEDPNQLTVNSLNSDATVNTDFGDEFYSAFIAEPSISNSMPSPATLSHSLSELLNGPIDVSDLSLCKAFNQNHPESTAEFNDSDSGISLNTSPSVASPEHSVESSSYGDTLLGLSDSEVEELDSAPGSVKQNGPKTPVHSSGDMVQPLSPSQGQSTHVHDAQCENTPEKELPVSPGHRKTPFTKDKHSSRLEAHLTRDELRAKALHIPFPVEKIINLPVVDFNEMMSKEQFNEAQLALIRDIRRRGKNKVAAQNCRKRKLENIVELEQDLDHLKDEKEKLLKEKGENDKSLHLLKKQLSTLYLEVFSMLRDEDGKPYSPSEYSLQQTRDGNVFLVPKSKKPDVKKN
Keap1/Nrf2, sequence (Q14145 whole entry, the tested form may be a part): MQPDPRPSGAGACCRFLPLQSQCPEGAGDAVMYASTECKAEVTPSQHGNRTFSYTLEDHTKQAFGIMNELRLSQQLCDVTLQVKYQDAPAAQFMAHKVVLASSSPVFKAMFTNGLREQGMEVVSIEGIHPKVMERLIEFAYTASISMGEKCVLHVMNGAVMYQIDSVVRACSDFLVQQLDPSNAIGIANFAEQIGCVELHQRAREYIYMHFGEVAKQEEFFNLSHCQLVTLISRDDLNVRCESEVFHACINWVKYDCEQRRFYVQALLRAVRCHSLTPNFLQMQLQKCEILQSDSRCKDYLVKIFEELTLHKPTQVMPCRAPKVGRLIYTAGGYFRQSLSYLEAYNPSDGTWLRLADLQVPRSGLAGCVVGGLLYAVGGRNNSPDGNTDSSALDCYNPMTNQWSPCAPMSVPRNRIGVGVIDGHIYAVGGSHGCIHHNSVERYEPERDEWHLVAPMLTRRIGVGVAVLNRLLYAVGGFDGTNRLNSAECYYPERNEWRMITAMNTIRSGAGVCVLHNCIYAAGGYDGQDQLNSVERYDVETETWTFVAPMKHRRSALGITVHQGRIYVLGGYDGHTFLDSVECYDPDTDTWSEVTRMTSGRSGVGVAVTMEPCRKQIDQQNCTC

HaCaT [1] = assay: Effect on SOD2 gene expression in human HaCaT cells at 10 uM incubated for 24 hrs by qPCR method; assay type: ADME, cell-based
Salmonella typhimurium [2] = assay: Cytotoxicity in Salmonella typhimurium TA1537 at 1.5 to 1000 ug/well; assay type: organism-based; conditions: salmonella enterica subsp. enterica serovar typhimurium
Summary of the method: (§1)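 Mini-Ames plate incorporation; compounds dissolved in DMSO, tested at 1.5–1000 µg/well with and without Aroclor 1254-induced rat liver S9, alongside solvent and positive controls. Cells in top agar over minimal glucose agar; triplicate wells (vehicle sextuplicate), 37 ± 2 °C for 48–72 h. Cytotoxicity scored as fewer revertants per well and/or thinning or loss of background lawn relative to negative control.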

HaCaT [3] = assay: Effect on SOD2 gene expression in human HaCaT cells at 10 uM incubated for 6 hrs by qPCR method; assay type: ADME, cell-based
[4] = Lipophilicity, log D of the compound; assay type: physicochemical; conditions: octanol/water
Salmonella typhimurium [5] = assay: Cytotoxicity in Salmonella typhimurium TA1535 at 1.5 to 1000 ug/well; assay type: organism-based; conditions: salmonella enterica subsp. enterica serovar typhimurium; summary of the method: as §1
Salmonella typhimurium [6] = assay: Cytotoxicity in Salmonella typhimurium TA98 at 1.5 to 1000 ug/well; assay type: organism-based; conditions: salmonella enterica subsp. enterica serovar typhimurium; summary of the method: as §1
Salmonella typhimurium [7] = assay: Cytotoxicity in Salmonella typhimurium TA100 at 1.5 to 1000 ug/well; assay type: organism-based; conditions: salmonella enterica subsp. enterica serovar typhimurium; summary of the method: as §1
Escherichia coli = assay: Cytotoxicity in Escherichia coli WP2 uvrA (pKM101) at 1.5 to 1000 ug/well; assay type: organism-based; conditions: in vivo; summary of the method: as §1
[8] = Stability in mouse liver microsomes assessed as compound remaining level at 200 uM incubated for 20 mins by LC-MS method; assay type: ADME, microsome; conditions: read-out: Stability
[9] = Kinetic solubility in pH 7.4 incubated for 1 hr by HPLC method; assay type: physicochemical; conditions: buffer, read-out: Kinetic_solubility
[10] = biological target: T1, Keap1/Nrf2 (Homo sapiens) (UniProt Q16236+Q14145); assay: Inhibition of Keap1/Nrf2 interaction in human HaCaT cells assessed as increase in GCLM gene expression at 10 uM incubated for 6 hrs by qPCR method; assay type: cell-based
T1 sequence (Q14145 whole entry, looked up): as the sequence (Q14145 whole entry, the tested form may be a part) above
T1 sequence (Q16236 whole entry, looked up): as the sequence (Q16236 whole entry, the tested form may be a part) above

[11] = biological target: T1, Keap1/Nrf2 (Homo sapiens); assay: Inhibition of Keap1/Nrf2 interaction in human HaCaT cells assessed as increase in NQO1 gene expression at 10 uM incubated for 24 hrs by qPCR method; assay type: cell-based
[12] = biological target: T1, Keap1/Nrf2 (Homo sapiens); assay: Inhibition of Keap1/Nrf2 interaction in human HaCaT cells assessed as increase in NQO1 gene expression at 10 uM incubated for 6 hrs by qPCR method; assay type: cell-based
[13] = biological target: T1, Keap1/Nrf2 (Homo sapiens); assay: Inhibition of Keap1/Nrf2 interaction in human HaCaT cells assessed as increase in GCLC gene expression at 10 uM incubated for 24 hrs by qPCR method; assay type: cell-based
[14] = biological target: T1, Keap1/Nrf2 (Homo sapiens); assay: Inhibition of Keap1/Nrf2 interaction in human HaCaT cells assessed as increase in NQO1 protein expression at 10 uM incubated for 24 hrs by Western blot method; assay type: cell-based
Summary of the method: (§2)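 HaCaT cells in DMEM, 10% FBS, 1% antibiotics, treated at 70–80% confluence with 10 μM compound or DMSO for 6 or 24 h in complete medium. Lysates (~40 μg protein) resolved by 10% SDS-PAGE, immunoblotted for NQO1; bands quantified against GAPDH, vehicle set to one arbitrary unit.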

[15] = biological target: T1, Keap1/Nrf2 (Homo sapiens); assay: Inhibition of Keap1/Nrf2 interaction in human HaCaT cells assessed as increase in GCLM gene expression at 10 uM incubated for 24 hrs by qPCR method; assay type: cell-based
[16] = biological target: T1, Keap1/Nrf2 (Homo sapiens); assay: Inhibition of Keap1/Nrf2 interaction in human HaCaT cells assessed as increase in NRF2 nuclear accumulation at 10 uM incubated for 24 hrs by immunoblot assay; assay type: cell-based
[17] = biological target: Kelch-like ECH-associated protein 1 (Homo sapiens, UniProt Q14145); assay: Binding affinity to Keap1 Kelch domain (unknown origin) by surface plasmon resonance assay
Kelch-like ECH-associated protein 1, sequence (Q14145 whole entry, the tested form may be a part): as the sequence (Q14145 whole entry, the tested form may be a part) above

[18] = biological target: T1, Keap1/Nrf2 (Homo sapiens); assay: Inhibition of Keap1/Nrf2 interaction in human HaCaT cells assessed as increase in HMOX1 gene expression at 10 uM incubated for 6 hrs by qPCR method; assay type: cell-based
[19] = biological target: T1, Keap1/Nrf2 (Homo sapiens); assay: Inhibition of Keap1/Nrf2 interaction in human HaCaT cells assessed as increase in NQO1 protein expression at 10 uM incubated for 6 hrs by Western blot method; assay type: cell-based; summary of the method: as §2
[20] = biological target: T1, Keap1/Nrf2 (Homo sapiens); assay: Inhibition of Keap1/Nrf2 interaction in human HaCaT cells assessed as increase in GCLC gene expression at 10 uM incubated for 6 hrs by qPCR method; assay type: cell-based
[21] = biological target: T1, Keap1/Nrf2 (Homo sapiens); assay: Inhibition of Keap1/Nrf2 interaction in human HaCaT cells assessed as increase in HMOX1 gene expression at 10 uM incubated for 24 hrs by qPCR method; assay type: cell-based
[22] = biological target: T1, Keap1/Nrf2 (Homo sapiens); assay: Inhibition of Keap1/Nrf2 interaction in human HaCaT cells assessed as increase in NRF2 nuclear accumulation at 10 uM incubated for 6 hrs by immunoblot assay; assay type: cell-based
Salmonella typhimurium [23] = assay: Mutagenicity in Salmonella typhimurium TA98 assessed as increase in number of revertant colonies at 1.5 to 1000 ug/well in presence of rat liver S9 fractions incubated for 48 to 72 hrs; assay type: toxicity, organism-based; conditions: salmonella enterica subsp. enterica serovar typhimurium
Summary of the method: (§3)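 Reverse mutation at histidine locus in top agar (0.6% agar, 0.5% NaCl, histidine/biotin) with Aroclor 1254-induced rat liver S9 mix; DMSO vehicle, doses 1.5–1000 µg/well. Plated in triplicate wells (vehicle sextuplicate) on minimal glucose agar, 37 ± 2 °C for 48–72 h. Revertant colonies counted manually; fold-change over DMSO, p-values by two-tailed t-test.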

[24] = Stability in mouse liver microsomes assessed as compound remaining level at 1 uM incubated for 20 mins by LC-MS method
[25] = Stability in human liver microsomes assessed as compound remaining level at 1 uM incubated for 20 mins by LC-MS method
Salmonella typhimurium [26] = assay: Mutagenicity in Salmonella typhimurium TA100 assessed as increase in number of revertant colonies at 1.5 to 1000 ug/well in presence of rat liver S9 fractions incubated for 48 to 72 hrs; assay type: toxicity, organism-based; conditions: salmonella enterica subsp. enterica serovar typhimurium; summary of the method: as §3

pIC50 (Keap1/Nrf2): 5.89
SMILES: COc1ccc(S(=O)(=O)N(CC(=O)O)c2ccc(N(CC(=O)O)S(=O)(=O)c3ccc(OC)cc3)c3[nH]ccc23)cc1

pIC50 (Keap1/Nrf2): < 4.60
SMILES: COc1ccc(S(=O)(=O)N(CC(=O)O)Cc2ccccc2CN(CC(=O)O)S(=O)(=O)c2ccc(OC)cc2)cc1

pIC50 (Keap1/Nrf2): < 4.60
SMILES: COc1ccc(S(=O)(=O)N(CC(=O)O)c2ccc(N(CC(=O)O)S(=O)(=O)c3ccc(OC)cc3)nc2)cc1

logD [4]: -1.7
SMILES: COc1ccc(S(=O)(=O)N(CC(=O)O)c2cnc(N(CC(=O)O)S(=O)(=O)c3ccc(OC)cc3)c3ccccc23)cc1
Activity (HaCaT [1]): Non-Toxic
Activity (Salmonella typhimurium [2]): Non-Toxic
Activity (HaCaT [3]): Non-Toxic
Activity (Salmonella typhimurium [5]): Non-Toxic
Activity (Salmonella typhimurium [6]): Non-Toxic
Activity (Salmonella typhimurium [7]): Non-Toxic
Activity (Escherichia coli): Non-Toxic

pIC50 (Keap1/Nrf2): < 4.60
SMILES: COc1ccc(S(=O)(=O)Nc2ccc(NS(=O)(=O)c3ccc(OC)cc3)c3[nH]ccc23)cc1

pIC50 (Keap1/Nrf2): < 4.60
SMILES: COc1ccc(S(=O)(=O)N(CC(=O)O)C(=O)c2ccccc2C(=O)N(CC(=O)O)S(=O)(=O)c2ccc(OC)cc2)cc1

remaining at 20 min, 200 µM [8]: 15%
solubility kinetic at 1 h [9]: 5.4 µM (≈ 2.69 µg/mL)
SMILES: COc1ccc(S(=O)(=O)Nc2ccc(NS(=O)(=O)c3ccc(OC)cc3)c3ccccc23)cc1

inhibition [10]: Active
inhibition [11]: Active
inhibition [12]: Active
inhibition [13]: Active
inhibition [14]: Active
inhibition [15]: Active
inhibition [16]: Active
pKd [17]: 6.99
inhibition [18]: inactive
inhibition [19]: Active
pIC50 (Keap1/Nrf2): 7.00
inhibition [20]: Active
inhibition [21]: inactive
inhibition [22]: Active
SMILES: COc1ccc(S(=O)(=O)N(CC(=O)O)c2ccc(N(CC(=O)O)S(=O)(=O)c3ccc(OC)cc3)c3ncccc23)cc1
Activity (HaCaT [1]): Non-Toxic
Activity (HaCaT [3]): Non-Toxic

Stability [24]: Stable
Stability [25]: Stable
logD [4]: -1.9
solubility kinetic at 1 h [9]: 440 µM (≈ 270 µg/mL)
SMILES: COc1ccc(S(=O)(=O)N(CC(=O)O)c2ccc(N(CC(=O)O)S(=O)(=O)c3ccc(OC)cc3)c3ccccc23)cc1
Activity (Salmonella typhimurium [23]): Dose-dependent effect
Activity (Salmonella typhimurium [2]): Non-Toxic
Activity (Salmonella typhimurium [5]): Non-Toxic
Activity (Salmonella typhimurium [6]): Non-Toxic
Activity (Salmonella typhimurium [7]): Non-Toxic
Activity (Salmonella typhimurium [26]): Dose-dependent effect
Activity (Escherichia coli): Non-Toxic

remaining at 20 min, 200 µM [8]: 0%
solubility kinetic at 1 h [9]: 22 µM (≈ 13.5 µg/mL)
SMILES: COc1ccc(S(=O)(=O)N(CC(N)=O)c2ccc(N(CC(N)=O)S(=O)(=O)c3ccc(OC)cc3)c3ccccc23)cc1

pIC50 (Keap1/Nrf2): < 4.60
SMILES: COc1ccc(S(=O)(=O)N(CC=CCN(CC(=O)O)S(=O)(=O)c2ccc(OC)cc2)CC(=O)O)cc1 (mixture of isomers)

pIC50 (Keap1/Nrf2): < 4.60
SMILES: COc1ccc(S(=O)(=O)Nc2nnc(NS(=O)(=O)c3ccc(OC)cc3)c3ccccc23)cc1

pIC50 (Keap1/Nrf2): < 4.60
SMILES: COc1ccc(S(=O)(=O)Nc2ccc(NS(=O)(=O)c3ccc(OC)cc3)c3ncccc23)cc1

pIC50 (Keap1/Nrf2): 6.01
SMILES: COc1ccc(S(=O)(=O)N(CC(=O)O)c2ccc(N(CC(=O)O)S(=O)(=O)c3ccc(OC)cc3)cc2)cc1
